Data on two compounds can be found in PMC8301548 (Clinical and Translational Science, 2021).

Values after ≈ are worked out from the molar mass of the structure shown. Like-named read-outs stand apart in the source and are kept apart here.

The format of data set [1] is in vivo. The note with it: human, serum, po, 300 mg, 300 mg single oral dose of allopurinol; for Cmax / Vd/F / AUC(0-t): mean ± SE; for Tmax: median (range); for Vd/F: V/F (apparent volume of distribution).
Data set [2] can be described thus: Tolerability in the clinical study. In kind it is in vivo, human. The note with it: 19 healthy volunteers who completed the study; 300 mg oral allopurinol. The gist of the method: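 Healthy adults aged 18–50 were screened by medical-history questionnaire. Exclusions were HLA‑B*58:01 carriers, interacting medications, liver enzymes or creatinine >1.5× normal range, and abnormal platelet or white-cell counts. […] In one protocol they continued 300 mg once daily, with a final dose on day 6. In the other they received a single dose only.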

Data set [3] relates to serum uric acid (SUA). To be noted: cited from earlier work.
The test system of the next data set is BCRP. The note with it: cited from earlier work.
Data set [4] in a line: Population PK model of oxypurinol. In kind it is in vivo, human. To be noted: for Kfm (formation rate constant): final PK model.
Data set [5] concerns serum uric acid (SUA). It is filed as in vivo, human.

The Cmax is the highest concentration seen after dosing. Broadly, the Tmax is the time at which the peak concentration occurs. Usually Vd/F stands for the volume of distribution divided by bioavailability. As to `Oc1ncnc2[nH]ncc12` [Allopurinol, allopurinol], the peak concentration (Cmax) in data set [1] (genotype (0) CC, n=9) is 1370 ± 130 ng/mL; in data set [1] (genotype (1) CA, n=7) it was 1930 ± 617 ng/mL; in data set [1] (genotype (2) AA, n=3), 1550 ± 453 ng/mL. Besides, the time to peak (Tmax) amounted to 1.5 h in data set [1] (genotype (0) CC), 1 h in data set [1] (genotype (1) CA) and 2 h in data set [1] (genotype (2) AA). Further, the Vd/F in data set [1] (genotype (0) CC) came out at 149 ± 17 L; in data set [1] (genotype (1) CA), 160 ± 22.3 L; in data set [1] (genotype (2) AA), 148 ± 40.9 L. For the same compound, in data set [2], the tolerability result was “well‐tolerated”. Moreover, the “patients reaching an acceptable treatment end point” value in the data set with serum uric acid (SUA) [3] is given as 21%. Also, in the data set on BCRP, the BCRP substrate entry was “substrates of BCRP”.

As usually defined, the AUC(0-t) is exposure summed from dosing to a finite time, without extrapolation to infinity. For `O=c1[nH]c(=O)c2c[nH]nc2[nH]1` [Oxypurinol, oxypurinol], the AUC(0-t) in data set [1] (AUC0–24, genotype (0) CC) worked out at 93900 ± 8070 ng·h/mL; in data set [1] (AUC0–24, genotype (1) CA), 93400 ± 9990 ng·h/mL; in data set [1] (AUC0–24, genotype (2) AA), 105000 ± 20600 ng·h/mL. Moreover, the Cmax is 5930 ± 409 ng/mL in data set [1] (genotype (0) CC, n=9); 6440 ± 592 ng/mL in data set [1] (genotype (1) CA, n=7); 6380 ± 1350 ng/mL in data set [1] (genotype (2) AA, n=3). For the same compound, the Tmax in data set [1] (genotype (0) CC) stood at 4 h; in data set [1] (genotype (1) CA), 4 h; in data set [1] (genotype (2) AA), 6 h. Further, the Vd/F in data set [1] (genotype (0) CC) was found to be 49.9 ± 4.53 L; in data set [1] (genotype (1) CA), 61.9 ± 9.58 L; in data set [1] (genotype (2) AA) it was 56.6 ± 11.6 L; in data set [4] (male, human, plasma, oral, 300 mg), 57 L. Besides, in data set [4] (V/Fm=θV/Fm×(1+θgender), estimate (%RSE) [95% CI]), the “θgender(female), covariate effect on V/Fm” value is “θgender(female) = −0.248 (35.7) [−0.395, −0.067]”. Further, the “Kfm (formation rate constant)” value in data set [4] (BSV in parentheses in the text) was 0.771 h⁻¹; in data set [4] (estimate (%RSE) [95% CI]), 0.771 (17.8) [0.535, 1.06] 1/h. Also, the “lower V/Fm in women compared with men” value in data set [4] (final PK/PD model, gender covariate) was found to be 24.8%. In addition, the EC50 in the data set with serum uric acid (SUA) [5] (Homo sapiens, read-out: C50 (concentration needed to achieve 50% effect)) was 2.59 µg/mL (≈ 17 µM). Moreover, the “Emax (maximum effect)” value in the data set with serum uric acid (SUA) [5] (final PK/PD model, effect on SUA, RSE not given) was 1. For the same compound, in the data set on BCRP, the BCRP substrate entry is on record as “substrates of BCRP”.
